We go through 1 compound from PMC3152441 (Chemistry & biology, 2011).

Data set [1] deals with inflammasomes. The data set is described as follows: IL-1β secretion induced by inflammasome activators. Type of data set: cell-based. The conditions noted are these: 5 μM compound; MSU, poly(dA:dT), LPS plus ATP, S. typhimurium. The method in brief: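 RAW264.7 macrophages were treated with 5 μM test compound, with LPS pre-treatment to induce pro-IL-1β synthesis. Supernatants were taken at 2 h (Salmonella) or 4 h (others). IL-1β by ELISA. Mean ± SD, n=3.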

For data set [2], the system named is Bcl-XL and Bid. Briefly: Ni/NTA pull-down of purified His6-tagged control proteins. The conditions noted are these: purified protein, 20 μM compound. The method in brief:
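Purified His6-Bcl-XL or His6-Bid (≈0.4 ug) was pre-incubated 60 min with 20 μM test compound, with DMSO as control. Ni-NTA agarose beads were added and incubated overnight at 4°C. Pulled-down protein was immunoblotted with anti-His antibody. Bands were quantified relative to the DMSO control.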

The subject of data set [3] is NOD1 signaling. The data set is described as follows: Gene transfection experiments in HEK 293T-NF-κB-luciferase cells. Type of data set: cell-based. The method in brief:
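HEK293T NF-κB-luciferase cells were transfected with NOD1, RIP2, XIAP or GFP plasmids in various combinations. After 24 h, cells were cultured ± 3.5 μg/ml γ-tri-DAP, ± 10 μM test compound, or both, for 24 h. Luciferase was normalised to GFP-transfected cells (100%). Mean ± SD, n=4.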

The target of data set [4] is NOD2 (Homo sapiens, UniProt Q9HC29). The data set is described as follows: Subcellular fractionation of MCF-7 cells stably expressing epitope-tagged NOD2. The class given is cell-based. The conditions noted are these: MCF-7 cells expressing NOD2.
Chain of NOD2 (Q9HC29 whole entry): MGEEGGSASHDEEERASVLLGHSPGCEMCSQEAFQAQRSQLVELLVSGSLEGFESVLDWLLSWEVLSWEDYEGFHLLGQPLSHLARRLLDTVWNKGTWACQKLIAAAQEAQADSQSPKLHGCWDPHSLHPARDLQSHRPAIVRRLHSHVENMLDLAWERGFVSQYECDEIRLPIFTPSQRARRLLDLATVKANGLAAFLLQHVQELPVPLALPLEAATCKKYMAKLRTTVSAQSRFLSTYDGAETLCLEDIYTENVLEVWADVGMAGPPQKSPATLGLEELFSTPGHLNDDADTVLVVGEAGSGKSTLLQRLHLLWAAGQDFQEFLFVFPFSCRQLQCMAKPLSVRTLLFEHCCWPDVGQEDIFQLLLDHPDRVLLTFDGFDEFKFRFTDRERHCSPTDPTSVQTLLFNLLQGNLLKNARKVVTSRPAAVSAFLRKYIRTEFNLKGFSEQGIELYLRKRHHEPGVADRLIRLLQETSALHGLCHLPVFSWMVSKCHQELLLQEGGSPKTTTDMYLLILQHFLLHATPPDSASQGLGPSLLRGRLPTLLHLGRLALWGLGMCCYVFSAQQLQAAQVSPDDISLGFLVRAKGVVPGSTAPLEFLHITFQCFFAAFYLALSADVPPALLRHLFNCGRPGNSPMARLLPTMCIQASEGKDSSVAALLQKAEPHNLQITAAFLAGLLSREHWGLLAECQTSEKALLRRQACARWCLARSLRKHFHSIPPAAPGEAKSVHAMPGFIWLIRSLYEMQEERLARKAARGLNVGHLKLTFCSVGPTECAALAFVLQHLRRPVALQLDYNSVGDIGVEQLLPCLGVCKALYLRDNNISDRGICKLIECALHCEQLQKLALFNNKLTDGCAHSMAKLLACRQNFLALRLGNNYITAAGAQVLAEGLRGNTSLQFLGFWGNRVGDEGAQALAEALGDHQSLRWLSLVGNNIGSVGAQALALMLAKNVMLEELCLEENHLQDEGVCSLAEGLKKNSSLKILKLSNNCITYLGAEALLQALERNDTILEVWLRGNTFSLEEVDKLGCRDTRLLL
A short description of data set [5]: Cell viability under diverse cell treatments. The class given is cell-based.
Data set [6] deals with RIG-I/MDA-5, IRF3. The data set is described as follows: HEK293T ISRE-driven luciferase reporter, other interferon response stimuli. Type of data set: cell-based. The conditions noted are these: 5 μM compound; poly(I:C), poly(dA:dT), Sendai virus. Put shortly:
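HEK293T cells stably expressing an ISRE-driven luciferase reporter were cultured ± 5 μM test compound with 1 μg/ml poly(I:C) (LyoVec lipid transfection), 1 μg/ml poly(dA:dT) (LyoVec) or Sendai virus. Luciferase was measured after 24 h. Mean ± SD, n=4.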
For orientation: Reporter assays use an easily measured gene product as a stand-in for the process of interest.

Data set [7] relates to TLR1, 2, 4, 5, 6 and 8. The data set is described as follows: THP.1 macrophage NF-κB/AP-1-inducible SEAP reporter, TLR agonists. Type of data set: cell-based, Human. The conditions noted are these: 5 μM compound, 24 h, PMA-differentiated THP.1. The method in brief: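 PMA-differentiated THP.1 cells carrying NF-κB-driven SEAP were cultured ± 5 μM test compound with TLR inducers: 0.5 μg/ml Pam3CSK4, heat-killed Listeria monocytogenes (HKLM), 1 μg/ml FSL-1, 0.5 μg/ml LPS, 0.5 μg/ml flagellin or 1 μg/ml ssRNA40. Supernatant SEAP was measured after 24 h, as % of inducer alone. Mean ± SEM, n=2.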

Data set [8] concerns non-canonical NF-κB activation induced by BAFF. The data set is described as follows: 697 pre-B leukemia cells NF-κB-luciferase reporter, BAFF. The class given is cell-based. The conditions noted are these: 697 cells, 10 μM compound, 100 ng/ml BAFF, 24h. The method in brief:
(§1)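 697 cells stably carrying an NF-κB-luciferase reporter were cultured with or without 10 μM test compound plus inducer: 100 ng/ml BAFF or 5 μM ODN2006 as TLR9 ligand. Luciferase activity was read 24 h later. Mean ± SD, n=3.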

The subject of data set [9] is NF-κB, MAPK and Akt signalings. The data set is described as follows: γ-tri-DAP-dependent signaling. Type of data set: cell-based.
Data set [10] addresses T1, TLR9 (Homo sapiens, UniProt Q9NR96).
T1 sequence (Q9NR96 26-1032): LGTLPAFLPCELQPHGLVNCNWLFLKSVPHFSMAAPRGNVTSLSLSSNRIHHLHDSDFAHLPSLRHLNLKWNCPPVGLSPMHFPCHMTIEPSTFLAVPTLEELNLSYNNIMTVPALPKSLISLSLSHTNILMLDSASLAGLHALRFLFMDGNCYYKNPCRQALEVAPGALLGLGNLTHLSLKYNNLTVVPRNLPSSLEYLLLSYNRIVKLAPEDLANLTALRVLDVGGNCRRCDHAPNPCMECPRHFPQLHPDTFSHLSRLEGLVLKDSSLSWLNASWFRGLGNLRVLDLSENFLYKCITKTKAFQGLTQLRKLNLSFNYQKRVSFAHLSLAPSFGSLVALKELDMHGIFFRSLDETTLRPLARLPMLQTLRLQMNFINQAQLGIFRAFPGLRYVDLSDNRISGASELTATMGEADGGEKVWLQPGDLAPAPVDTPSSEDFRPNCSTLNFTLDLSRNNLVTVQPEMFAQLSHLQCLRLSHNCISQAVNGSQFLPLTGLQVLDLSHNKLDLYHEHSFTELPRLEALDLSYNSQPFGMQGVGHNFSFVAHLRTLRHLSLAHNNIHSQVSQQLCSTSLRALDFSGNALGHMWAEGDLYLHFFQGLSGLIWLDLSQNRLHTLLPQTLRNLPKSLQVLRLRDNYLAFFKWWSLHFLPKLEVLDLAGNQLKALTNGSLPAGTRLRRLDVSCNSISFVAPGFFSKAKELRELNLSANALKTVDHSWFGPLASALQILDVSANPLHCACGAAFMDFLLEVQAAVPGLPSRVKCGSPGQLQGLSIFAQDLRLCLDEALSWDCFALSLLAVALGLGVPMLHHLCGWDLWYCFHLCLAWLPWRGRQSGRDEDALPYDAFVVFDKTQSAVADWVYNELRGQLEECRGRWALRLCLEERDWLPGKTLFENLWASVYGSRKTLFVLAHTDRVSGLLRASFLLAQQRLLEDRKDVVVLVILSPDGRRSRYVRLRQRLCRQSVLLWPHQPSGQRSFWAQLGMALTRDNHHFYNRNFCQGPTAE
Briefly: 697 pre-B leukemia cells NF-κB-luciferase reporter, CpG DNA. The class given is cell-based. The following applies: 697 cells, 10 μM compound, 5 μM ODN2006, 24h. The method in brief: as §1

Data set [11] deals with IκBα. Briefly: γ-tri-DAP-induced expression of NF-κB target gene IκBα. Type of data set: cell-based.

With `Cc1ccc(S(=O)(=O)n2c(N)nc3ccccc32)cc1` [CID-1088438], the “IL-1β secretion induced by various inflammasome activators” value in [1] was “did not inhibit”. The “binding of His6-tagged control proteins Bcl-XL and Bid to Ni/NTA” value in data set [2] is recorded as “without affecting”. In addition, in [3] (10 μM compound, 24 hrs), the “site of action in NOD1 signaling (NOD1, RIP2, XIAP transfection)” value was “targets NOD1 signaling upstream of RIP2”. In data set [3] (data not shown), the “impact in cells over-expressing IKKγ/NEMO, MYD88, FLIP, CARD6, APAF1 or NLRC4” value is “No significant impact”. The NOD2 compartmentalization entry in data set [4] is listed as “No changes”. Also, the Cell viability entry in [5] was “not affected”. In addition, in data set [6], the “ISRE-driven reporter gene activity induced by other interferon response stimuli” value is reported as “no inhibition”. Moreover, the “NF-κB-inducible SEAP activity induced by TLR agonists” value in [7] is given as “No inhibitory effects”. Besides, the “non-canonical NF-κB activation induced by BAFF” value in data set [8] is “not inhibited”. Besides, in data set [9], the Akt survival pathway result is “without affecting”; the “γ-tri-DAP-dependent activation of MAPK (p38 phosphorylation)” value is recorded as “inhibits”; the “γ-tri-DAP-dependent activation of NF-κB (IκBα phosphorylation and degradation)” value is on record as “inhibits”. The “NF-κB activity induced by TLR9 ligand CpG DNA” value in [10] is on record as “did not inhibit”. In addition, in data set [11], the “γ-tri-DAP-induced expression of IκBα at the mRNA level” value is on record as “inhibited”.
